Converted amounts (≈) assume the structure as drawn.
What was measured:
Candida albicans [1] = experiment: Antifungal activity against Candida albicans ATCC 44859 after 48 hrs by microdilution method; format: functional; settings: ATCC 44859, 48 h
Summary of the method: (§1)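 Yeasts held on Sabouraud dextrose agar. MIC by NCCLS M27-A broth microdilution in RPMI 1640 with L-glutamine, buffered with 0.165 M MOPS to pH 7.0. Compounds in DMSO (≤2% final), twofold dilutions 500–0.48. Final inoculum 5 × 10³ ± 0.2 cfu mL⁻¹. Incubated at 35 °C; absorbance at 540 nm read at 24 and 48 h. MIC is 80% growth inhibition versus control; run twice in duplicate.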

Candida albicans [2] = experiment: Antifungal activity against Candida albicans ATCC 90028 after 24 hrs by microdilution method; format: functional; settings: ATCC 90028, 24 h; summary of the method: as §1
Candida albicans [3] = experiment: Antifungal activity against Candida albicans ATCC 90028 after 48 hrs by microdilution method; format: functional; settings: ATCC 90028, 48 h; summary of the method: as §1
Candida parapsilosis [4] = experiment: Antifungal activity against Candida parapsilosis ATCC 22019 after 24 hrs by microdilution method; format: functional; settings: Lodderomyces parapsilosis, ATCC 22019, 24 h; summary of the method: as §1
Candida parapsilosis [5] = experiment: Antifungal activity against Candida parapsilosis ATCC 22019 after 48 hrs by microdilution method; format: functional; settings: Lodderomyces parapsilosis, ATCC 22019, 48 h; summary of the method: as §1
Pichia kudriavzevii [6] = experiment: Antifungal activity against Candida krusei ATCC 6258 after 24 hrs by microdilution method; format: functional; settings: ATCC 6258, 24 h; summary of the method: as §1
Pichia kudriavzevii [7] = experiment: Antifungal activity against Candida krusei ATCC 6258 after 48 hrs by microdilution method; format: functional; settings: ATCC 6258, 48 h; summary of the method: as §1
Pichia kudriavzevii [8] = experiment: Antifungal activity against Candida krusei E28 after 24 hrs by microdilution method; format: functional; settings: E28, 24 h; summary of the method: as §1
Pichia kudriavzevii [9] = experiment: Antifungal activity against Candida krusei E28 after 48 hrs by microdilution method; format: functional; settings: E28, 48 h; summary of the method: as §1
Candida tropicalis [10] = experiment: Antifungal activity against Candida tropicalis 156 after 24 hrs by microdilution method; format: functional; settings: Candida tropicalis, 156, 24 h; summary of the method: as §1
Candida tropicalis [11] = experiment: Antifungal activity against Candida tropicalis 156 after 48 hrs by microdilution method; format: functional; settings: Candida tropicalis, 156, 48 h; summary of the method: as §1
Nakaseomyces glabratus [12] = experiment: Antifungal activity against Candida glabrata 20/I after 24 hrs by microdilution method; format: functional; summary of the method: as §1
Nakaseomyces glabratus [13] = experiment: Antifungal activity against Candida glabrata 20/I after 48 hrs by microdilution method; format: functional; summary of the method: as §1
Clavispora lusitaniae [14] = experiment: Antifungal activity against Candida lusitaniae 2446/I after 24 hrs by microdilution method; format: functional; summary of the method: as §1
Clavispora lusitaniae [15] = experiment: Antifungal activity against Candida lusitaniae 2446/I after 48 hrs by microdilution method; format: functional; summary of the method: as §1
Trichosporon beigelii [16] = experiment: Antifungal activity against Trichosporon beigelii 1188 after 24 hrs by microdilution method; format: functional; settings: Trichosporon beigelii, 1188, 24 h; summary of the method: as §1
Trichosporon beigelii [17] = experiment: Antifungal activity against Trichosporon beigelii 1188 after 48 hrs by microdilution method; format: functional; settings: Trichosporon beigelii, 1188, 48 h; summary of the method: as §1
Aspergillus fumigatus [18] = experiment: Antifungal activity against Aspergillus fumigatus 231 after 24 hrs by microdilution method; format: functional; settings: Aspergillus fumigatus, 231, 24 h
Summary of the method: (§2)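 Filamentous strains held on Sabouraud dextrose agar. NCCLS M27-A broth microdilution in RPMI 1640 with L-glutamine and 0.165 M MOPS, pH 7.0. DMSO diluent ≤2% final; twofold dilutions 500–0.48. Inoculum 5 × 10³ ± 0.2 cfu mL⁻¹ final.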

Aspergillus fumigatus [19] = experiment: Antifungal activity against Aspergillus fumigatus 231 after 48 hrs by microdilution method; format: functional; settings: Aspergillus fumigatus, 231, 48 h; summary of the method: as §2
Lichtheimia corymbifera [20] = experiment: Antifungal activity against Absidia corymbifera 272 after 24 hrs by microdilution method; format: functional; settings: Lichtheimia corymbifera, 272, 24 h; summary of the method: as §2
Lichtheimia corymbifera [21] = experiment: Antifungal activity against Absidia corymbifera 272 after 48 hrs by microdilution method; format: functional; settings: Lichtheimia corymbifera, 272, 48 h; summary of the method: as §2
[22] = tested on: Trichophyton mentagrophytes; experiment: Antifungal activity against Trichophyton mentagrophytes 445 after 72 hrs by microdilution method; format: functional; settings: Trichophyton mentagrophytes, 445, 72 h
Summary of the method: (§3)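 Dermatophyte held on Sabouraud dextrose agar. M27-A microdilution in MOPS-buffered (0.165 M, pH 7.0) RPMI 1640 with L-glutamine. DMSO ≤2% final; twofold dilutions 500–0.48. Inoculum 5 × 10³ ± 0.2 cfu mL⁻¹ final. Incubated at 35 °C; MIC read visually at 72 and 120 h as 80% inhibition of control growth; determined twice in duplicate.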

[23] = tested on: Trichophyton mentagrophytes; experiment: Antifungal activity against Trichophyton mentagrophytes 445 after 120 hrs by microdilution method; format: functional; settings: Trichophyton mentagrophytes, 445, 120 h; summary of the method: as §3
Candida albicans [24] = experiment: Antifungal activity against Candida albicans ATCC 44859 after 24 hrs by microdilution method; format: functional; settings: ATCC 44859, 24 h; summary of the method: as §1
HL-60 = experiment: Cytostatic activity against human HL60 cells after 72 hrs by XTT assay; format: functional, cell-based; settings: Homo sapiens, HL-60, 72 h; read-out: IC50
Summary of the method: (§4)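 Leukemia cells (L1210 ATCC CCL 219, CCRF-CEM ATCC CCL 119, HL-60 ATCC CCL 240) grown in 24-well plates in RPMI 1640 with fetal calf serum. Growth assessed 72 h after drug addition. Viability measured by XTT spectrophotometric assay; potency given as IC50.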

CCRF-CEM = experiment: Cytostatic activity against human CCRF-CEM cells after 72 hrs by XTT assay; format: functional, cell-based; settings: Homo sapiens, CCRF-CEM, 72 h; read-out: IC50; summary of the method: as §4
HeLa S3 = experiment: Cytostatic activity against human HeLaS3 cells after 48 hrs by XTT assay; settings: Homo sapiens, HeLa S3, 48 h; read-out: IC50

Row | MIC80 (Candida albicans [1]) | MIC80 (Candida albicans [2]) | MIC80 (Candida albicans [3]) | MIC80 (Candida parapsilosis [4]) | MIC80 (Candida parapsilosis [5]) | MIC80 (Pichia kudriavzevii [6]) | MIC80 (Pichia kudriavzevii [7]) | MIC80 (Pichia kudriavzevii [8]) | MIC80 (Pichia kudriavzevii [9]) | MIC80 (Candida tropicalis [10]) | MIC80 (Candida tropicalis [11]) | MIC80 (Nakaseomyces glabratus [12]) | MIC80 (Nakaseomyces glabratus [13]) | MIC80 (Clavispora lusitaniae [14]) | MIC80 (Clavispora lusitaniae [15]) | MIC80 (Trichosporon beigelii [16]) | MIC80 (Trichosporon beigelii [17]) | MIC80 (Aspergillus fumigatus [18]) | MIC80 (Aspergillus fumigatus [19]) | MIC80 (Lichtheimia corymbifera [20]) | SMILES | also measured
1 | 1.95 µM (≈ 0.732 µg/mL) | 1.95 µM (≈ 0.732 µg/mL) | 7.81 µM (≈ 2.93 µg/mL) | 7.81 µM (≈ 2.93 µg/mL) | 15.6 µM (≈ 5.86 µg/mL) | 7.81 µM (≈ 2.93 µg/mL) | 15.6 µM (≈ 5.86 µg/mL) | 7.81 µM (≈ 2.93 µg/mL) | 15.6 µM (≈ 5.86 µg/mL) | 7.81 µM (≈ 2.93 µg/mL) | 7.81 µM (≈ 2.93 µg/mL) | 0.97 µM (≈ 0.364 µg/mL) | 1.95 µM (≈ 0.732 µg/mL) | 3.9 µM (≈ 1.46 µg/mL) | 7.81 µM (≈ 2.93 µg/mL) | 7.81 µM (≈ 2.93 µg/mL) | 15.6 µM (≈ 5.86 µg/mL) | 3.9 µM (≈ 1.46 µg/mL) | 7.81 µM (≈ 2.93 µg/mL) | 31.2 µM (≈ 11.7 µg/mL) | COc1ccc(OCC2C=C(c3ccc(Br)cc3)C(=O)O2)cc1 (stereo unspecified) | MIC80 (Lichtheimia corymbifera [21]): 62.5 µM (≈ 23.5 µg/mL); MIC80 [22]: 1.95 µM (≈ 0.732 µg/mL); MIC80 [23]: 1.95 µM (≈ 0.732 µg/mL); MIC80 (Candida albicans [24]): 0.97 µM (≈ 0.364 µg/mL)
2 | 1.95 µM (≈ 0.919 µg/mL) | 3.9 µM (≈ 1.84 µg/mL) | 7.81 µM (≈ 3.68 µg/mL) | 31.2 µM (≈ 14.7 µg/mL) | > 500 µM | 31.2 µM (≈ 14.7 µg/mL) | > 500 µM | 31.2 µM (≈ 14.7 µg/mL) | > 500 µM | 15.6 µM (≈ 7.36 µg/mL) | 31.2 µM (≈ 14.7 µg/mL) | 1.95 µM (≈ 0.919 µg/mL) | 3.9 µM (≈ 1.84 µg/mL) | 7.81 µM (≈ 3.68 µg/mL) | 31.2 µM (≈ 14.7 µg/mL) | 7.81 µM (≈ 3.68 µg/mL) | 500 µM (≈ 236 µg/mL) | 3.9 µM (≈ 1.84 µg/mL) | 7.81 µM (≈ 3.68 µg/mL) | > 500 µM | O=C1OC(COc2ccc(I)cc2)C=C1c1ccc(Br)cc1 (stereo unspecified) | MIC80 (Lichtheimia corymbifera [21]): > 500 µM; MIC80 [22]: 1.95 µM (≈ 0.919 µg/mL); MIC80 [23]: 3.9 µM (≈ 1.84 µg/mL); IC50 (HL-60): 7.22 µM; IC50 (CCRF-CEM): 1.19 µM; MIC80 (Candida albicans [24]): 0.48 µM (≈ 0.226 µg/mL); IC50 (HeLa S3): 4 µM
3 | 1.95 µM (≈ 0.827 µg/mL) | 3.9 µM (≈ 1.65 µg/mL) | 7.81 µM (≈ 3.31 µg/mL) | 7.81 µM (≈ 3.31 µg/mL) | 31.2 µM (≈ 13.3 µg/mL) | 7.81 µM (≈ 3.31 µg/mL) | 15.6 µM (≈ 6.62 µg/mL) | 7.81 µM (≈ 3.31 µg/mL) | 15.6 µM (≈ 6.62 µg/mL) | 7.81 µM (≈ 3.31 µg/mL) | 15.6 µM (≈ 6.62 µg/mL) | 1.95 µM (≈ 0.827 µg/mL) | 1.95 µM (≈ 0.827 µg/mL) | 7.81 µM (≈ 3.31 µg/mL) | 15.6 µM (≈ 6.62 µg/mL) | 7.81 µM (≈ 3.31 µg/mL) | 62.5 µM (≈ 26.5 µg/mL) | 3.9 µM (≈ 1.65 µg/mL) | 15.6 µM (≈ 6.62 µg/mL) | 31.2 µM (≈ 13.3 µg/mL) | O=C1OC(COc2cccc(Br)c2)C=C1c1ccc(Br)cc1 (stereo unspecified) | MIC80 (Lichtheimia corymbifera [21]): 62.5 µM (≈ 26.5 µg/mL); MIC80 [22]: 1.95 µM (≈ 0.827 µg/mL); MIC80 [23]: 1.95 µM (≈ 0.827 µg/mL); MIC80 (Candida albicans [24]): 0.97 µM (≈ 0.411 µg/mL)
4 | 500 µM (≈ 169 µg/mL) | > 500 µM | > 500 µM | 250 µM (≈ 84.3 µg/mL) | > 500 µM | 500 µM (≈ 169 µg/mL) | > 500 µM | 500 µM (≈ 169 µg/mL) | > 500 µM | > 500 µM | > 500 µM | 250 µM (≈ 84.3 µg/mL) | > 500 µM | > 500 µM | > 500 µM | > 500 µM | > 500 µM | > 500 µM | > 500 µM | 250 µM (≈ 84.3 µg/mL) | CC(=O)OCC/C=C1/C=C(c2ccc(Br)cc2)C(=O)O1 | MIC80 (Lichtheimia corymbifera [21]): 250 µM (≈ 84.3 µg/mL); MIC80 [22]: 15.6 µM (≈ 5.27 µg/mL); MIC80 [23]: 15.6 µM (≈ 5.27 µg/mL); MIC80 (Candida albicans [24]): 15.6 µM (≈ 5.27 µg/mL)
5 | 1.95 µM (≈ 0.673 µg/mL) | 1.95 µM (≈ 0.673 µg/mL) | 7.81 µM (≈ 2.7 µg/mL) | 7.81 µM (≈ 2.7 µg/mL) | 31.2 µM (≈ 10.8 µg/mL) | 7.81 µM (≈ 2.7 µg/mL) | 31.2 µM (≈ 10.8 µg/mL) | 15.6 µM (≈ 5.39 µg/mL) | 31.2 µM (≈ 10.8 µg/mL) | 7.81 µM (≈ 2.7 µg/mL) | 15.6 µM (≈ 5.39 µg/mL) | 1.95 µM (≈ 0.673 µg/mL) | 1.95 µM (≈ 0.673 µg/mL) | 3.9 µM (≈ 1.35 µg/mL) | 7.81 µM (≈ 2.7 µg/mL) | 7.81 µM (≈ 2.7 µg/mL) | 31.2 µM (≈ 10.8 µg/mL) | 1.95 µM (≈ 0.673 µg/mL) | 15.6 µM (≈ 5.39 µg/mL) | 125 µM (≈ 43.1 µg/mL) | O=C1OC(COc2ccccc2)C=C1c1ccc(Br)cc1 (stereo unspecified) | MIC80 (Lichtheimia corymbifera [21]): 500 µM (≈ 173 µg/mL); MIC80 [22]: 1.95 µM (≈ 0.673 µg/mL); MIC80 [23]: 3.9 µM (≈ 1.35 µg/mL); IC50 (HL-60): 4.37 µM; IC50 (CCRF-CEM): 1.09 µM; MIC80 (Candida albicans [24]): 0.97 µM (≈ 0.335 µg/mL); IC50 (HeLa S3): 4.67 µM
